Experimental data taken from ChEMBL document CHEMBL3108694, “Development of novel dual binders as potent, selective, and orally bioavailable tankyrase inhibitors” (J Med Chem, 2013).
Converted amounts (≈) assume the structure as drawn.

Legend:
[1] = AUC (0 to infinity) in CD-1 mouse at 30 mg/kg, po; assay type: ADME, organism-based; set-up: time infinity, dose 30 mg/kg, route oral; settings: plasma
Method in brief: (§1)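 Male CD-1 mice given a single oral dose of 30 mg/kg. Vehicle was 10% Pluronic F68, 30% HPBCD and 60% water, pH adjusted to 10.0 with NaOH for most compounds or to 2.5 with methanesulfonic acid for one. Mean plasma PK parameters were reported.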

[2] = Tmax in CD-1 mouse at 30 mg/kg, po; assay type: ADME, organism-based; set-up: dose 30 mg/kg, route oral; settings: in vivo; method in brief: as §1
[3] = Cmax in CD-1 mouse at 30 mg/kg, po; assay type: ADME, organism-based; set-up: dose 30 mg/kg, route oral; settings: in vivo; method in brief: as §1
[4] = Inhibition of TNKS in human SW480 cells assessed as accumulation of axin-2 into cytoplasmic foci after 24 hrs by Hoechst dye-based assay; settings: SW480, 24 h
[5] = Fraction unbound in mouse plasma at 5 uM after 5 hrs by equilibrium dialysis method; assay type: ADME, cell-free
Method in brief: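 Mouse plasma was spiked to a final 5 μM and equilibrium-dialyzed against plasma water (ultrafiltrate) for 5 h at 37 °C in a CO2 incubator, using a rapid equilibrium dialysis device. Fraction unbound was determined in duplicate.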

[6] = Inhibition of TNKS in human DLD1 cells expressing APC mutant assessed as inhibition of super-Topflash reporter gene transcription after 40 to 48 hrs by dual-glo luciferase reporter gene assay; assay type: cell-based; settings: DLD-1
Method in brief: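 DLD-1 cells carried an 8× TCF-driven firefly luciferase and an EF1a-driven Renilla luciferase, and were seeded at 10 000/well in RPMI with 10% FBS without antibiotics. A 10-point, 3-fold dilution series starting at 10 μM was applied for 40–48 h at 37 °C. Firefly and Renilla activities were read with Dual-Glo reagents.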

[7] = Inhibition of TNKS in human SW480 cells assessed as degradation of total pool of beta-catenin after 40 to 48 hrs; assay type: cell-based
Method in brief: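 SW480 cells were seeded at 10 000/well in MEMα with 10% HI FBS, GlutaMAX, pyruvate and 10 mM HEPES. They were treated with a 10-point, 3-fold dilution series at 0.1% final DMSO for 40–48 h at 37 °C, then lysed. Total β-catenin was measured by MSD sandwich immunoassay (polyclonal capture, SULFO-TAG mAb detection).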

[8] = Solubility in fasted state simulated intestinal fluid at pH 6.8; assay type: ADME
[9] = Intrinsic clearance in rat liver microsomes at 1 uM after 30 mins; assay type: ADME; settings: read-out: CLH
Method in brief: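 Substrate depletion in rat liver microsomes: 0.25 mg protein/mL, 1 mM NADPH and 2 mM MgCl2 in 50 mM potassium phosphate, pH 7.4, prewarmed to 37 °C. Test compound was added to a final 1 μM, and parent loss was measured after 30 min at 37 °C.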

[10] = Half life in CD-1 mouse plasma at 1 uM by LC-MS/MS analysis; assay type: ADME, cell-free
Method in brief: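 Lithium-heparinized CD-1 mouse plasma was spiked with 1 μM substrate and incubated at 37 °C for 3 h, sampling at 0, 0.167, 1, 2 and 3 h (n = 2). Samples underwent acetonitrile protein precipitation with tolbutamide as internal standard. Analysis was by reversed-phase UPLC-ESI-MS/MS in MRM mode.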

[11] = target: T1, Poly [ADP-ribose] polymerase tankyrase-1 (Homo sapiens, UniProt O95271); assay: Inhibition of 6x-His-tagged TNKS1 (unknown origin) after 60 mins
T1 sequence (O95271 whole entry): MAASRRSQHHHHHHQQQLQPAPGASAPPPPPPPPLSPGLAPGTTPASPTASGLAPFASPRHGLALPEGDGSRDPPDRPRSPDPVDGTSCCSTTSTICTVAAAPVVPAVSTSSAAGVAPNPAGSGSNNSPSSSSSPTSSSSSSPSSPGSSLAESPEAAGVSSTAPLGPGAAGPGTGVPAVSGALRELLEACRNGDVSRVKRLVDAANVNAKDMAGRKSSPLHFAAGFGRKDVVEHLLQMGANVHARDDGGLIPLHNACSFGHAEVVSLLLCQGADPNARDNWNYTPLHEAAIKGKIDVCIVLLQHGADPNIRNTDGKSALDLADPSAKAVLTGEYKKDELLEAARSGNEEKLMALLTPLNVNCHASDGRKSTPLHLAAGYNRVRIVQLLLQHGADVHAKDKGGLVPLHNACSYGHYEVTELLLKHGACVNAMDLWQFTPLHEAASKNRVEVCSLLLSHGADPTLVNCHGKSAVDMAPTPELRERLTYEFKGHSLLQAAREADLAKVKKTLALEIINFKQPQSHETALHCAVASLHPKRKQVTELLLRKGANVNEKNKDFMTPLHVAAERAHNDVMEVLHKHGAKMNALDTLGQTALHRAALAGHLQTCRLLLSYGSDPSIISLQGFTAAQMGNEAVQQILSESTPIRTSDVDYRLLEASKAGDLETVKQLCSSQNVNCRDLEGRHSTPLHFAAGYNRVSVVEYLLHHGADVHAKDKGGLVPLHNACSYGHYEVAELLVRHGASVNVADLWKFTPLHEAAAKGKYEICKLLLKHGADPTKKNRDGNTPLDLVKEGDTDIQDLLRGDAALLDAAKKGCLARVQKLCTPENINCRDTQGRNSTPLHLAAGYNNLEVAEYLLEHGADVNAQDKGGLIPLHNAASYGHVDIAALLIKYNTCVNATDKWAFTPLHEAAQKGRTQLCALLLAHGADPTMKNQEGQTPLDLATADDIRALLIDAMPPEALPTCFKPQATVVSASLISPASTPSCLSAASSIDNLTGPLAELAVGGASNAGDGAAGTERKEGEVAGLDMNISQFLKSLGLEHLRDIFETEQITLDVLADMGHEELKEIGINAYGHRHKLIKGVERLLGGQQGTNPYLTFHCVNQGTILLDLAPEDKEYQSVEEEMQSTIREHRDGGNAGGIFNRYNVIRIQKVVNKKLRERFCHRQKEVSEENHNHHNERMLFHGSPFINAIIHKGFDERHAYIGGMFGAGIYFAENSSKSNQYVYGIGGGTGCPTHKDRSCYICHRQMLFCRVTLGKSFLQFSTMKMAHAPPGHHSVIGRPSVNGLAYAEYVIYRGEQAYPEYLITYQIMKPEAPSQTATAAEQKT

[12] = Volume of distribution at steady state in rat at 0.5 mg/kg, iv; assay type: ADME, organism-based; set-up: dose 0.5 mg/kg, route intravenous; settings: in vivo, read-out: Vdss
Method in brief: (§2)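 Male rats received a single intravenous dose of 0.5 mg/kg. Mean clearance, steady-state volume of distribution and half-life were reported.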

[13] = Half life in rat at 0.5 mg/kg, iv; assay type: ADME, organism-based; set-up: dose 0.5 mg/kg, route intravenous; settings: in vivo; method in brief: as §2
[14] = Clearance in rat at 0.5 mg/kg, iv; assay type: ADME, organism-based; set-up: dose 0.5 mg/kg, route intravenous; settings: in vivo; method in brief: as §2

Row | SMILES | IC50 [7] [µM] | microsomal CLint at 1 µM [9] [µL/min/mg] | IC50 [11] [µM] | other results
1 | COc1ccccc1N(C)C(=O)c1ccc(NC(=O)CCc2nc3ccccc3c(=O)[nH]2)cc1 | 5.68 | – | 0.4 | half-life at 1 µM [10]: 0.633 h
2 | O=C(CCSc1nc2ccccc2c(=O)[nH]1)N[C@H]1CC[C@H](Oc2ccc(Cl)cc2)CC1 | 0.02 | – | – | –
3 | O=C(CCSc1nc2ccccc2c(=O)[nH]1)N[C@H]1CC[C@H](Oc2cccc(Cl)c2)CC1 | 0.12 | – | – | –
4 | COc1ccccc1NC(=O)[C@H]1CC[C@@H](NC(=O)CCc2nc3ccccc3c(=O)[nH]2)CC1 | – | – | 7.46 | half-life at 1 µM [10]: > 16.7 h
5 | O=C(CCc1nc2ccccc2c(=O)[nH]1)Nc1ccc(-c2nc3ccccc3o2)cc1 | 7.72 | – | 0.86 | –
6 | O=C(CCc1nc2c(c(=O)[nH]1)CCCN2)N[C@H]1CC[C@H](c2nnc(-c3ccccc3)o2)CC1 | 1.02 | < 14 | – | –
7 | O=C(CCc1nc2ccccc2c(=O)[nH]1)Nc1ccc(-c2c[nH]c(-c3ccccc3)n2)cc1 | > 10 | – | 0.64 | half-life at 1 µM [10]: 0.883 h
8 | O=C(CCSc1nc2ccccc2c(=O)[nH]1)N[C@H]1CC[C@H](Oc2ccc(F)cc2)CC1 | 0.0167 | – | – | –
9 | O=C(CCc1nc2ccccc2c(=O)[nH]1)Nc1ccc(-c2nc(-c3ccccc3)c[nH]2)cc1 | – | – | > 46 | –
10 | O=C(CCCc1nc2ccccc2c(=O)[nH]1)N[C@H]1CC[C@H](c2nnc(-c3ccccc3)o2)CC1 | 0.017 | 20 | – | solubility [8]: 11 µg/mL (≈ 24 µM)
11 | O=C(CCSc1nc2ccccc2c(=O)[nH]1)N[C@H]1CC[C@H](Oc2ccccn2)CC1 | 0.0154 | – | – | –
12 | O=C(CCc1nc2ccccc2c(=O)[nH]1)Nc1ccc(-c2csc(-c3ccccc3)n2)cc1 | – | – | > 46 | –
13 | COc1ccccc1NC(=O)c1ccc(NC(=O)CCc2nc3ccccc3c(=O)[nH]2)cc1C | 3.09 | – | 0.21 | half-life at 1 µM [10]: 0.717 h
14 | O=C(CCSc1nc2ccccc2c(=O)[nH]1)N[C@H]1CC[C@H](Oc2ccncc2)CC1 | 0.0069 | – | – | AUC(0-inf) [1]: 11.5 µM·h; Vd [12]: 0.4 L/kg; Tmax [2]: 0.67 h; Cmax [3]: 7 µM; half-life [13]: 0.7 h; EC50 [4]: 0.0068 µM; fraction unbound at 5 h, 5 µM [5]: 0.032; IC50 [6]: 0.0007 µM; clearance [14]: 11 mL/min/kg
15 | COc1ccccc1NC(=O)[C@H]1CC[C@H](NC(=O)CCc2nc3ccccc3c(=O)[nH]2)CC1 | 0.3 | – | 0.031 | half-life at 1 µM [10]: > 16.7 h
16 | N#Cc1cc(O[C@H]2CC[C@H](NC(=O)CCSc3nc4ccccc4c(=O)[nH]3)CC2)ccc1Cl | 0.0242 | – | – | –
17 | N#Cc1cccc(O[C@H]2CC[C@H](NC(=O)CCSc3nc4ccccc4c(=O)[nH]3)CC2)c1 | 0.0478 | – | – | –
18 | Cc1ccnc2c(NC(=O)c3ccc(N4C(=O)[C@@H]5[C@H](C4=O)[C@@H]4C=C[C@H]5C4)cc3)cccc12 | – | – | 0.16 | –

The next lines start with results.

Row | IC50 [7] [µM] | microsomal CLint at 1 µM [9] [µL/min/mg] | IC50 [11] [µM] | SMILES | other results
19 | 0.0081 | – | – | N#Cc1ccc(O[C@H]2CC[C@H](NC(=O)CCSc3nc4ccccc4c(=O)[nH]3)CC2)cc1Cl | AUC(0-inf) [1]: 100 µM·h; Tmax [2]: 1.58 h; Cmax [3]: 15.1 µM; EC50 [4]: 0.0084 µM; fraction unbound at 5 h, 5 µM [5]: 0.002; IC50 [6]: 0.0011 µM
20 | 0.5 | > 399 | – | O=C(C[C@H]1CCCN1Cc1nc2ccccc2c(=O)[nH]1)N[C@H]1CC[C@H](c2nnc(-c3ccccc3)o2)CC1 | solubility [8]: 42 µg/mL (≈ 81.9 µM)
21 | – | – | 1.75 | COc1cccc(C)c1NC(=O)c1ccc(NC(=O)CCc2nc3ccccc3c(=O)[nH]2)cc1 | half-life at 1 µM [10]: 4.5 h
22 | 0.41 | – | – | O=C(CCc1nc2ccccc2c(=O)[nH]1)Nc1ccc(-c2nnc(-c3ccccc3)o2)cc1 | half-life at 1 µM [10]: 2.03 h; EC50 [4]: 2.45 µM
23 | 0.08 | < 14 | – | O=C(CCc1nc2ccccc2c(=O)[nH]1)N[C@H]1CC[C@H](c2nnc(-c3ccccc3)o2)CC1 | solubility [8]: 16.2 µg/mL (≈ 36.5 µM); half-life at 1 µM [10]: > 8.33 h; EC50 [4]: 0.64 µM
24 | – | – | > 46 | O=C(CCc1nc2ccccc2c(=O)[nH]1)Nc1ccc(-c2nc(-c3ccccc3)no2)cc1 | –
25 | 1.17 | 206 | – | O=C(N[C@H]1CC[C@H](c2nnc(-c3ccccc3)o2)CC1)[C@@H]1CCCN(Cc2nc3ccccc3c(=O)[nH]2)C1 | solubility [8]: 43 µg/mL (≈ 83.9 µM)
26 | – | – | > 46 | COc1ccccc1NS(=O)(=O)c1ccc(NC(=O)CCc2nc3ccccc3c(=O)[nH]2)cc1 | –
27 | 2.13 | < 14 | – | O=C(CCSc1nccc(=O)[nH]1)N[C@H]1CC[C@H](c2nnc(-c3ccccc3)o2)CC1 | solubility [8]: 53 µg/mL (≈ 125 µM)
28 | > 10 | – | 1.09 | Cn1c(-c2ccc(NC(=O)CCc3nc4ccccc4c(=O)[nH]3)cc2)nc2ccccc21 | half-life at 1 µM [10]: > 8.33 h
29 | 0.011 | 60 | – | O=C(CCSc1nc2c(c(=O)[nH]1)CCCC2)N[C@H]1CC[C@H](c2nnc(-c3ccccc3)o2)CC1 | AUC(0-inf) [1]: 5.3 µM·h; Tmax [2]: 3.23 h; Cmax [3]: 3.6 µM; solubility [8]: 8 µg/mL (≈ 16.7 µM); EC50 [4]: 0.014 µM; fraction unbound at 5 h, 5 µM [5]: 0.012; IC50 [6]: 0.0013 µM
30 | 1.95 | 24 | – | O=C(CCc1nc2ncccc2c(=O)[nH]1)N[C@H]1CC[C@H](c2nnc(-c3ccccc3)o2)CC1 | –
31 | 0.091 | 20 | – | O=C(CSc1nc2ccccc2c(=O)[nH]1)N[C@H]1CC[C@H](c2nnc(-c3ccccc3)o2)CC1 | solubility [8]: 1 µg/mL (≈ 2.17 µM)
32 | 0.1 | 159 | – | O=C(CCCSc1nc2ccccc2c(=O)[nH]1)N[C@H]1CC[C@H](c2nnc(-c3ccccc3)o2)CC1 | solubility [8]: 1 µg/mL (≈ 2.04 µM)
